Measured values pooled from the literature.
Lines come from different studies, so protocols differ.
Target: Mitogen-activated protein kinase 4 (MAPK4, Homo sapiens, UniProt P31152)

| Structure (SMILES) | observed | method | tested at | remaining binding [%] |
| --- | --- | --- | --- | --- |
| CN(C)c1nccc(-c2cnn3ncccc23)n1 | binding |  | 1 µM | 100 |
| O=C(c1ccc(Nc2ncc(Cl)c(-c3cc4ccccc4s3)n2)cc1)N1CCC(N2CCCC2)CC1 | binding | competition with immobilised ligand | 1 µM | 20 |
| Cc1cnn2ncc(-c3ccnc(N(C)C)n3)c2c1 | binding |  | 1 µM | 94 |
| CCN1CCN(Cc2ccc(C(=O)Nc3ccc(C)c(Oc4ccc5c(c4)CC(=O)N5)c3)cc2C(F)(F)F)CC1 | binding | competition with immobilised ligand | 1 µM | 100 |
| O=C(c1ccc(Nc2ncc(Cl)c(-c3ccc(Cl)s3)n2)cc1)N1CCC(N2CCCC2)CC1 | binding | competition with immobilised ligand | 1 µM | 0.3 |
| CNC(=O)[C@@H]1CC[C@@H](n2c(-c3ccc4cnccc4c3)nc3ccc(C(=O)NCc4cccc(C(N)=O)c4)cc32)C1 | binding | competition with immobilised ligand | 1 µM | 100 |
| N[C@@H]1CCN(c2nccc(-c3cnn4ncccc34)n2)C1 | binding |  | 1 µM | 100 |
| Nc1ncc2c(n1)-c1c([nH]c3ccc(C#CC4CC4)cc13)CCCC2 | binding | competition with immobilised ligand | 1 µM | 96 |
| O=C(Nc1c[nH]nc1C(=O)NC1CCNCC1)c1cc(F)cc(F)c1 | binding | competition with immobilised ligand | 1 µM | 100 |
| CCOCCn1cc(C(=O)Nc2ccc(-n3nc(-c4cccnc4)cc3C(F)(F)F)cn2)ccc1=O | cell-free assay | competition with immobilised ligand | 1 µM | 100 |
| CN(C)c1ncc(F)c(-c2cnn3ncccc23)n1 | binding |  | 1 µM | 100 |
| CC(=O)c1c(NS(C)(=O)=O)c2cc(-c3ccc(Cl)cc3)c(-c3ccc(Cl)cc3Cl)nc2n(C)c1=O | cell-free assay | competition with immobilised ligand | 1 µM | 100 |
| Cc1cnc(Nc2ccc(C(=O)N3CCC(N4CCCC4)CC3)cc2)nc1-c1cc2ccccc2s1 | binding | competition with immobilised ligand | 1 µM | 39 |
| c1ccc(N2CCN(Cc3nc4ccccc4[nH]3)CC2)nc1 | binding | competition with immobilised ligand | 1 µM | 100 |
| C=CC(=O)N1CCC(C(=O)NCC(=O)N2CCN(c3nc(-c4cnc(N)nc4C(F)F)nc(N4CCOCC4)n3)CC2)CC1 | binding | competition with immobilised ligand | 1 µM | 97 |
| CS(=O)(=O)N1CCCC(NC(=O)[C@H](CCC2CCCCC2)NC(=O)c2ccc(CNC(=O)c3cnc4ccccn34)cc2)C1 (stereo partly drawn) | cell-free assay | competition with immobilised ligand | 0.1 µM | 100 |
| CN(CCCC(F)(F)F)c1nccc(-c2cnn3ncccc23)n1 | binding |  | 1 µM | 100 |
| O=C(Nc1cnc(Oc2ccc(F)cc2)nc1)N1CCc2ncccc2[C@@H]1c1ccc(F)cc1 | cell-free assay | competition with immobilised ligand | 1 µM | 95 |
| C[C@H]1CCN(c2nccc(-c3cnn4ncccc34)n2)C1 | binding |  | 1 µM | 93 |
| CO[C@@H](C)c1c(Nc2ccc([C@@H](N(C)C(=O)C3CCS(=O)(=O)CC3)C(F)(F)F)cc2)cnc2cc(Cl)nn12 | cell-free assay | competition with immobilised ligand | 1 µM | 100 |
| C[C@@H](c1ccc(-n2cnc3c(N)ncnc32)cc1)N1CCc2nn(C)c(Cc3ccccc3)c2C1=O | binding | competition with immobilised ligand | 0.1 µM | 87 |
